# Laboratory results: ChEMBL document CHEMBL1255228 (J Med Chem, 2010)
# What was measured:
# [1] = molecular target: Cannabinoid receptor 2 (Mus musculus, UniProt P47936); test: Displacement of [3H]CP55940 from mouse spleen CB2 receptor; format: tissue-based
# [2] = molecular target: Cannabinoid receptor 2 (Homo sapiens, UniProt P34972); test: Displacement of [3H]CP55940 from human CB2 receptor expressed in HEK293 cells; format: cell-based
# [3] = molecular target: Cannabinoid receptor 1 (Rattus norvegicus, UniProt P20272); test: Displacement of [3H]CP55940 from rat brain CB1 receptor
# Chain of Cannabinoid receptor 1 (P20272 whole entry): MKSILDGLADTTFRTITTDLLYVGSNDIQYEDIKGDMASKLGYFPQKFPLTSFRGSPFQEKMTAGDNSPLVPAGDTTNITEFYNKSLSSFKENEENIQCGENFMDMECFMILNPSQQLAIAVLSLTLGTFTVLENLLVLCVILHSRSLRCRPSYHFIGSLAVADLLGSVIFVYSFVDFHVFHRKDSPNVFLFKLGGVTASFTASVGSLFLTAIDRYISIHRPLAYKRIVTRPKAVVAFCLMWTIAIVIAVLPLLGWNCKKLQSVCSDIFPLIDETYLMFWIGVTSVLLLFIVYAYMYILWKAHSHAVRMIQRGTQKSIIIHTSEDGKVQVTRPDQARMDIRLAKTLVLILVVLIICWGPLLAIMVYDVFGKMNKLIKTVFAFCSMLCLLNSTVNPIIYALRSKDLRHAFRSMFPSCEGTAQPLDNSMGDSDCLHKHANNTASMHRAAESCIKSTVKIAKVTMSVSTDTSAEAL
# [4] = tested on: Rattus norvegicus; test: Antinociceptive activity in sc dosed Sprague-Dawley rat assessed as thermal-stimulus induced tail flick latency after 120 mins; format: functional; conditions: 2 h
# Method in brief: (§1)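 Female Sprague-Dawley rats (200–350 g, n=5-6/group), tested repeatedly with ≥3 days between sessions. Drug given s.c. (1.0 ml/kg) in 20% ethanol/20% alkamuls/60% saline diluted with saline; morphine in saline. Lamp set for 2–3 sec baseline, 6.0 sec cut-off; two baselines at 10 min intervals; latency read at 30, 60, 120, 180, 360 min. Expressed as %MPE.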
# [5] = species: Rattus norvegicus; test: Antinociceptive activity in Sprague-Dawley rat assessed as reduction in heat-induced tail flick latency; format: functional; design: scale not given: the % may be the effect or the level left; method in brief: as §1
# [6] = tested on: Rattus norvegicus; test: Antinociceptive activity in Sprague-Dawley rat assessed as reduction in heat-induced tail flick latency at 0.1 mg/kg, sc after 120 mins; format: functional; design: scale not given: the % may be the effect or the level left; conditions: route subcutaneous; method in brief: as §1
# Chain of Cannabinoid receptor 2 (Mus musculus, UniProt P47936) (P47936 whole entry): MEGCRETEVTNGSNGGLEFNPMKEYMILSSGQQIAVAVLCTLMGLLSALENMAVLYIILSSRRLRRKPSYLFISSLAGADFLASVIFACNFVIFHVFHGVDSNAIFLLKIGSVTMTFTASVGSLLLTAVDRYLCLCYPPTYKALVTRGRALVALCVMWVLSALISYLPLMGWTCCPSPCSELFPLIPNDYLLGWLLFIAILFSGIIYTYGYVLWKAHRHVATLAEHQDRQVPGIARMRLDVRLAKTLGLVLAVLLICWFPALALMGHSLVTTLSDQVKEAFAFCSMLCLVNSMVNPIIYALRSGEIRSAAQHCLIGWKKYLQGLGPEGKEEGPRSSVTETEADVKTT
# Chain of Cannabinoid receptor 2 (Homo sapiens, UniProt P34972) (P34972 whole entry): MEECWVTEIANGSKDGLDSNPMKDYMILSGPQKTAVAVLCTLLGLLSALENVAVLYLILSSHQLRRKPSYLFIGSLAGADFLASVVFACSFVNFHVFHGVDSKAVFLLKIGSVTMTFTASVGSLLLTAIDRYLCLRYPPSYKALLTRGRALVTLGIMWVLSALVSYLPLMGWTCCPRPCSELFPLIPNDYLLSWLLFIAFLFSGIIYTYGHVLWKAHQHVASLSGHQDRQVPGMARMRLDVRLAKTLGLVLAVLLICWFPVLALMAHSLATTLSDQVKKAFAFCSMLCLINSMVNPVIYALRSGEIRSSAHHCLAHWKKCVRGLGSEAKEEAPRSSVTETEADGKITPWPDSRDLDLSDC
Compound,Ki [1],Ki [2],Ki [3],ED50 [4],Activity [5],Activity [6]
CCCCCCC1(c2cc(O)c3c(c2)OC(C)(C)[C@@H]2CCC(=O)C[C@@H]32)SCCS1,42.3 nM,32.6 nM,6.57 nM,,,
CCCC/C=C\C1(c2cc(O)c3c(c2)OC(C)(C)[C@@H]2CCC(=O)C[C@@H]32)CCC1,12 nM,15.1 nM,1.13 nM,,,
CCCCCCC1(c2cc(O)c3c(c2)OC(C)(C)[C@@H]2CCC(=O)C[C@@H]32)CCC1,13.7 nM,11.9 nM,0.84 nM,,,
CC1(C)Oc2cc(C3(CCCCBr)CCCC3)cc(O)c2[C@@H]2CC(=O)CC[C@H]21,13.9 nM,,13.1 nM,,,
CC1(C)Oc2cc(C3(CCCCCBr)CCCC3)cc(O)c2[C@@H]2CC(=O)CC[C@H]21,2.59 nM,1.32 nM,1.03 nM,,,
CC1(C)Oc2cc(C3(CCCCCCBr)CCCC3)cc(O)c2[C@@H]2CC(=O)CC[C@H]21,1.6 nM,3.02 nM,4.96 nM,,,
CC1(C)Oc2cc(C3(CCCCC#N)CCCC3)cc(O)c2[C@@H]2CC(=O)CC[C@H]21,2.78 nM,,3.14 nM,,,
CC1(C)Oc2cc(C3(CCCCCBr)CCC3)cc(O)c2[C@@H]2CC(=O)CC[C@H]21,7.56 nM,5.88 nM,2.33 nM,,,
CCCCCCC1(c2cc(O)c3c(c2)OC(C)(C)[C@@H]2CC[C@@H](O)C[C@@H]32)CCC1,4.21 nM,5.13 nM,0.16 nM,0.026 mg/kg,,
CC1(C)Oc2cc(C3(CCCCCBr)CCC3)cc(O)c2[C@@H]2C[C@H](O)CC[C@H]21,,,1.37 nM,,,
CC1(C)Oc2cc(C3(CCCCCBr)CCC3)cc(O)c2[C@@H]2C[C@@H](O)CC[C@H]21,,,1.5 nM,,,
CCCCCc1cc(O)c2c(c1)OC(C)(C)[C@@H]1CCC(=O)C[C@@H]21,265 nM,,333 nM,,,
CCCC/C=C\C1(c2cc(O)c3c(c2)OC(C)(C)[C@@H]2CCC(=O)C[C@@H]32)CCCC1,5.25 nM,7.02 nM,1.23 nM,,,
CCCCCCC1(c2cc(O)c3c(c2)OC(C)(C)[C@@H]2CCC(=O)C[C@@H]32)CCCC1,0.97 nM,3.34 nM,1.76 nM,,,
CCCCCCC(C)(C)c1cc(O)c2c(c1)OC(C)(C)[C@@H]1CCC(=O)C[C@@H]21 [NABILONE],1.8 nM,,2.2 nM,,,
Cc1c(C(=O)NN2CCCCC2)nn(-c2ccc(Cl)cc2Cl)c1-c1ccc(Cl)cc1 [RIMONABANT],,,,,48%,85.4%
